Reference: ChEMBL document CHEMBL1157465, “Design, synthesis, and biological evaluation of novel 3-aryl-4-(1H-indole-3yl)-1,5-dihydro-2H-pyrrole-2-ones as vascular endothelial growth factor receptor (VEGF-R) inhibitors” (J Med Chem, 2008)

Key:
Homo sapiens [1] = species on record: Homo sapiens; test: Induction of apoptosis in HDMEC at 2.1 uM after 5 hrs; type: functional
Method in brief: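 Positive-control condition: HDMEC treated 5 h at 2.1 µM. Adherent cells plus supernatant stained for cleaved caspase-3 and analysed by FACS as percent apoptotic cells. Repeated three times.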

[2] = target: Vascular endothelial growth factor receptor 2 (Homo sapiens, UniProt P35968); test: Inhibition of human recombinant VEGFR2
Method in brief: (§1)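 Recombinant human tyrosine kinases (EPHB4, TIE2, VEGF-R2, VEGF-R3), expressed in Sf9 insect cells as GST- or His-fusions, with poly(Glu,Tyr) 4:1 as substrate. Conditions: 1 µM [γ-33P]ATP, pH 7.5 HEPES buffer with Mg/Mn, DTT and vanadate, 30 °C for 80 min, 1% DMSO. Ten concentrations were tested and IC50 came from scintillation counting of incorporated 33P.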

[3] = target: Vascular endothelial growth factor receptor 3 (Homo sapiens, UniProt P35916); test: Inhibition of human recombinant VEGFR3; method in brief: as §1
Chain of Vascular endothelial growth factor receptor 3 (P35916 whole entry): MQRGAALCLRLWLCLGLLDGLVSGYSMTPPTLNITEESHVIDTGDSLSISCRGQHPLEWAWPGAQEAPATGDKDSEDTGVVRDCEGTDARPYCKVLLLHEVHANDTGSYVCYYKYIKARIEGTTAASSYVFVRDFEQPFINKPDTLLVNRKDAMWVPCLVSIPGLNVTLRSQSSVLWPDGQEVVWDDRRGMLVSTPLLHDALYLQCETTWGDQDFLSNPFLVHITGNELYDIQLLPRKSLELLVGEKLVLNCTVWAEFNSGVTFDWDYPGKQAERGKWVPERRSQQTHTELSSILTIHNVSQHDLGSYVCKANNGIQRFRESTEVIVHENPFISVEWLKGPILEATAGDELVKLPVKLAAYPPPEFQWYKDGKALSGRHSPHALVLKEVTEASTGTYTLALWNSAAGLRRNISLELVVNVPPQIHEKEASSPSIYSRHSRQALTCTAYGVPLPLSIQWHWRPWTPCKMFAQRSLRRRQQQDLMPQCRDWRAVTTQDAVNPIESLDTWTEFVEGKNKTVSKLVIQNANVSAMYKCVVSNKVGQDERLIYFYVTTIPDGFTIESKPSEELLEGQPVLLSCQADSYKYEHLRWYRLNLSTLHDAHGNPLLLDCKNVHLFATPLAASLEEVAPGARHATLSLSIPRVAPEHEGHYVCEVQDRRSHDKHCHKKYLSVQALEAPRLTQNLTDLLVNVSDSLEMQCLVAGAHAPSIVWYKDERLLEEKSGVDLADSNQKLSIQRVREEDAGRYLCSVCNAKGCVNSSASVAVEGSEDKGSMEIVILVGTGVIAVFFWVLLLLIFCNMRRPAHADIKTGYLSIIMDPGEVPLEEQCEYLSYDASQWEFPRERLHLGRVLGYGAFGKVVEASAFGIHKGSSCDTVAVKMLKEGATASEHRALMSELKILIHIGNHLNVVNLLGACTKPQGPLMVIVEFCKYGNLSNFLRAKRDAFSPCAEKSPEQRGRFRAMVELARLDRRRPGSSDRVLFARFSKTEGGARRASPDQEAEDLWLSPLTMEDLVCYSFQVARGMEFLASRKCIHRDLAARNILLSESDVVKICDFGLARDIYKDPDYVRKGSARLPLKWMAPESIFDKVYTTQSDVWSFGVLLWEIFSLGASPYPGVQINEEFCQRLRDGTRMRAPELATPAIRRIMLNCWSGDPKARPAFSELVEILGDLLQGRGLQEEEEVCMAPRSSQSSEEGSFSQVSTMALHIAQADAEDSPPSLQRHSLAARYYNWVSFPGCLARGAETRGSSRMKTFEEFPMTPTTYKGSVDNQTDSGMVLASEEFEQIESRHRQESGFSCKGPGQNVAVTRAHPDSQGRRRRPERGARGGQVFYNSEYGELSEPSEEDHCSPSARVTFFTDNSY

[4] = target: Receptor tyrosine-protein kinase erbB-2 (Homo sapiens, UniProt P04626); test: Inhibition of human recombinant ERBB2
Method in brief: (§2)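 Human kinases expressed in Sf9 cells via baculovirus as GST or His fusions and affinity purified. 33PanQinase assay in 60 mM HEPES-NaOH pH 7.5, 3 mM MgCl2, 3 mM MnCl2, 3 µM orthovanadate, 1.2 mM DTT, 1 µM [γ-33P]ATP, 1% DMSO; 30 °C, 80 min. Substrates: poly(Glu,Tyr) 4:1 for ERBB2, IGF1-R and SRC; poly(Ala,Glu,Lys,Tyr) 6:2:5:1 for FLT3. IC50 from 10 concentrations by scintillation counting.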

[5] = target: Casein kinase II subunit alpha (Homo sapiens, UniProt P68400); test: Inhibition of human recombinant CK2A1
Chain of Casein kinase II subunit alpha (P68400 whole entry, the tested form may be a part): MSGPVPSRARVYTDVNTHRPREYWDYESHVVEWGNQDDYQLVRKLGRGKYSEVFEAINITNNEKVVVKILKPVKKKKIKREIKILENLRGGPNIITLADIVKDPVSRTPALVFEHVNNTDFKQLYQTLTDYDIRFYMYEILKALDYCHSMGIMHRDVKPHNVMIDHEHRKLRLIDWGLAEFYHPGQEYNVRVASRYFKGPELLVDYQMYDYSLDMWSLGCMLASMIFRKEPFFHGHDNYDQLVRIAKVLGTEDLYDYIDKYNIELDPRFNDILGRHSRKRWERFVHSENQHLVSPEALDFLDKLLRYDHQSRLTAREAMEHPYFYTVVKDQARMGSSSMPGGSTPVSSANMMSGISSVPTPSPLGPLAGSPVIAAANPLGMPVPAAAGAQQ
Method in brief: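 Human kinases expressed in Sf9 cells by baculovirus as GST or His fusions and affinity purified. Radiometric 33PanQinase assay: 60 mM HEPES-NaOH pH 7.5, 3 mM MgCl2, 3 mM MnCl2, 3 µM orthovanadate, 1.2 mM DTT, 1 µM [γ-33P]ATP, 50-400 ng enzyme, 1% DMSO; 30 °C, 80 min. Substrates: B-Raf-VE, MEK1 KM; CDK2/CycA, histone H1; CK2-A1, casein; COT, autophosphorylation. IC50 from 10 concentrations; 33Pi incorporation by scintillation.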

[6] = target: T1, Receptor-type tyrosine-protein kinase FLT3 (Homo sapiens, UniProt P36888); test: Inhibition of human recombinant FLT3; method in brief: as §2
T1 sequence (P36888 whole entry): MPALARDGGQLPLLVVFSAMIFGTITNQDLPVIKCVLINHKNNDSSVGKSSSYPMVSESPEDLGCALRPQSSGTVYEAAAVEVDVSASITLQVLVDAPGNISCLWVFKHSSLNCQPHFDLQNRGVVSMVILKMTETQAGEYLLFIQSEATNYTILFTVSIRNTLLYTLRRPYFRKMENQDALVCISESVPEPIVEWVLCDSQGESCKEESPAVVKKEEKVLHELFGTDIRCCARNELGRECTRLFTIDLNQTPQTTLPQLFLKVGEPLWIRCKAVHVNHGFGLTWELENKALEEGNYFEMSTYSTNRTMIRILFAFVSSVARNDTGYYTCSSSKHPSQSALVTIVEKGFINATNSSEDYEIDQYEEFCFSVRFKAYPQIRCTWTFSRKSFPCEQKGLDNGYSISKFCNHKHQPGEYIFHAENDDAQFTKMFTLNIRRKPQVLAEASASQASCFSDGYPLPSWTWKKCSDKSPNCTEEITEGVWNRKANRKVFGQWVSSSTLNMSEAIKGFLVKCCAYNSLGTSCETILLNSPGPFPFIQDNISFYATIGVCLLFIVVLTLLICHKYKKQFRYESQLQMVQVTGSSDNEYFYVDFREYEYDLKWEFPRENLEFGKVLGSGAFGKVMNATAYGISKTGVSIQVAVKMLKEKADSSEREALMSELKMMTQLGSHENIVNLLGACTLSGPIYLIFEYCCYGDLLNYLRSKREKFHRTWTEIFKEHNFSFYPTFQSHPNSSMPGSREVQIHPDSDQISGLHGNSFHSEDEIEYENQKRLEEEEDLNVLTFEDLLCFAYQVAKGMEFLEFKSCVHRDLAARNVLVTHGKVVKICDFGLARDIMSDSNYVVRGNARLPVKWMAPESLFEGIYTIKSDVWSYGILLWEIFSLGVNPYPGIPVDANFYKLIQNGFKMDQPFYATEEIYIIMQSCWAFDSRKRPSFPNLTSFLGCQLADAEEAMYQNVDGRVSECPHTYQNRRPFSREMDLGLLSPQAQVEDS

[7] = target: Insulin-like growth factor 1 receptor (Homo sapiens, UniProt P08069); test: Inhibition of human recombinant IGF1R; method in brief: as §2
Chain of Insulin-like growth factor 1 receptor (P08069 31-736 limits assumed): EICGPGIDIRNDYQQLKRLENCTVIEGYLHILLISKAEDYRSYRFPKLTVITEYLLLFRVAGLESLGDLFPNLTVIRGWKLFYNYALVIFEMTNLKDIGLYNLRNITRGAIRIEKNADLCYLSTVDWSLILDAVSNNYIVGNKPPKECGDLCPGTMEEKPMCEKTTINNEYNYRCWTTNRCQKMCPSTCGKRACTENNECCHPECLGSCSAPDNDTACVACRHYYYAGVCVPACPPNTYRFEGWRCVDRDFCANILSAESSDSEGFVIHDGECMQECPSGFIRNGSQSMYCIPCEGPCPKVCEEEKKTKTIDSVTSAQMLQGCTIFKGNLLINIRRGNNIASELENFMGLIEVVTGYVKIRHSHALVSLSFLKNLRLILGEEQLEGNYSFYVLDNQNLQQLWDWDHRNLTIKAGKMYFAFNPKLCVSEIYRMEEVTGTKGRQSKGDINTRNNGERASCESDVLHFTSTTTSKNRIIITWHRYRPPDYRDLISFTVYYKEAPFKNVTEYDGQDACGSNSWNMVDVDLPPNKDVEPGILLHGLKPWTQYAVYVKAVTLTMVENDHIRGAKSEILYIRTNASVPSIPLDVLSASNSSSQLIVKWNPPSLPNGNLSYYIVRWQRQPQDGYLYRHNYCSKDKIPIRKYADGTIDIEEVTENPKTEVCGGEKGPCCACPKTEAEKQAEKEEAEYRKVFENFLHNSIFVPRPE
Chain of Insulin-like growth factor 1 receptor (P08069 741-1367 limits assumed): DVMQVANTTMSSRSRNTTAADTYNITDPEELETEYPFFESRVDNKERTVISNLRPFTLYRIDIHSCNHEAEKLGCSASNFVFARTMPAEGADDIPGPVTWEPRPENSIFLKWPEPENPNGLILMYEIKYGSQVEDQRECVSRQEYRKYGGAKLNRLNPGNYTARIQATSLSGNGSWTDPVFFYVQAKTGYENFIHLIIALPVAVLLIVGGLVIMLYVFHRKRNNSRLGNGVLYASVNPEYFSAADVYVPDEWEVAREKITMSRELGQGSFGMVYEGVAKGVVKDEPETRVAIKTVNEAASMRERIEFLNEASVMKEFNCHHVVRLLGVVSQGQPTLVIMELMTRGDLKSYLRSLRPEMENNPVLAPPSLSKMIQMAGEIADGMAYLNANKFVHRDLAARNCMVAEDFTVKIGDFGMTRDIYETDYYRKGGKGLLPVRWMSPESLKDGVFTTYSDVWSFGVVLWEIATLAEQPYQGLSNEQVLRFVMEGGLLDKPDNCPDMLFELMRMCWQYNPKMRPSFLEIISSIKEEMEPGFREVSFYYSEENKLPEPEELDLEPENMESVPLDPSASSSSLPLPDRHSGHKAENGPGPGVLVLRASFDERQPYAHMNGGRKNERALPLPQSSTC

Angiopoietin-1 receptor = Angiopoietin-1 receptor (Homo sapiens, UniProt Q02763); test: Inhibition of human recombinant TIE2; method in brief: as §1
Chain of Angiopoietin-1 receptor (Q02763 whole entry): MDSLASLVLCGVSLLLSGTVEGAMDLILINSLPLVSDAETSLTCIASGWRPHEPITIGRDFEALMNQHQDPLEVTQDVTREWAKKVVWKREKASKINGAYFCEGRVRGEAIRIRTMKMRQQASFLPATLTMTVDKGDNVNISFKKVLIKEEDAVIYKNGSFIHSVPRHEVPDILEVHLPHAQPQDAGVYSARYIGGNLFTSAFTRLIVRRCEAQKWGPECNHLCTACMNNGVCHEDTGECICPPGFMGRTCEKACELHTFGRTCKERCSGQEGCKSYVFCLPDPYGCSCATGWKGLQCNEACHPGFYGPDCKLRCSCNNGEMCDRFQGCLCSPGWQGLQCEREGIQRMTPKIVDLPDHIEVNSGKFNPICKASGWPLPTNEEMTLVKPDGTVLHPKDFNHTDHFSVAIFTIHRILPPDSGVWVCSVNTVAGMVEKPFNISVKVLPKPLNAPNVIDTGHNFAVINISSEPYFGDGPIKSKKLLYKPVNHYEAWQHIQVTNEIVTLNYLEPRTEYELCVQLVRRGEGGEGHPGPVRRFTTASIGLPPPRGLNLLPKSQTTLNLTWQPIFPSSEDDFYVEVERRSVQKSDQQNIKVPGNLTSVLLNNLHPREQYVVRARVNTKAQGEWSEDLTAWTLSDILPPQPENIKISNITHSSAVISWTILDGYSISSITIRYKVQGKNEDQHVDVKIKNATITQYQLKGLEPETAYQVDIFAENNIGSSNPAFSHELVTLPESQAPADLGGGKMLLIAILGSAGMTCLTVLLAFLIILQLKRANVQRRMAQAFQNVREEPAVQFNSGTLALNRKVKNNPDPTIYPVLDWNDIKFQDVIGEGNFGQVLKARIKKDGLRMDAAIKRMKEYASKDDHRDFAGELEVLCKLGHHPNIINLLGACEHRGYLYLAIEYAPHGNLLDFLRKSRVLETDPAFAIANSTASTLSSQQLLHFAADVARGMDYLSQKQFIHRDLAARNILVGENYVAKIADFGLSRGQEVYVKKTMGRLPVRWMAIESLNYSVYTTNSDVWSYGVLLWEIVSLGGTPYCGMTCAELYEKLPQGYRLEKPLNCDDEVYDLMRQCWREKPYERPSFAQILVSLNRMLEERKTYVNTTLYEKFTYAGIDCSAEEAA

[8] = target: Proto-oncogene tyrosine-protein kinase Src (Homo sapiens, UniProt P12931); test: Inhibition of human recombinant SRC; method in brief: as §2
Chain of Proto-oncogene tyrosine-protein kinase Src (P12931 2-536 limits assumed): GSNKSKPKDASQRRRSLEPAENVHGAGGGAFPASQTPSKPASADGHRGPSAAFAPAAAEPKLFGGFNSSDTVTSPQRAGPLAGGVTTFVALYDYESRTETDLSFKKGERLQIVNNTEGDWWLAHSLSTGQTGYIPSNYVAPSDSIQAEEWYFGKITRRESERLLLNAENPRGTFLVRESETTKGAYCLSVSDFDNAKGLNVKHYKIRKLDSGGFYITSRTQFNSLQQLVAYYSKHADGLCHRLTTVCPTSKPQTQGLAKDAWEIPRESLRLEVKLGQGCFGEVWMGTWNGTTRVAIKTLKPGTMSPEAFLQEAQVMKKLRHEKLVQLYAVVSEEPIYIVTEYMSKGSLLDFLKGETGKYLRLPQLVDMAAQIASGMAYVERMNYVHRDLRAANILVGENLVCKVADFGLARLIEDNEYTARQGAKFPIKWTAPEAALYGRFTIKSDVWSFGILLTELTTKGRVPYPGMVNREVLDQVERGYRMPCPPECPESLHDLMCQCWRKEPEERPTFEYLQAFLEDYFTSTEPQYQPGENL

Homo sapiens [9] = species on record: Homo sapiens; test: Antiangiogenic activity in VEGF-induced HLMEC assessed as sprouts per bead at 1.3 uM after 24 hrs by sprouting assay; type: functional
Method in brief: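 HLMEC seeded on cytodex-3 microcarrier beads and embedded in 3D fibrinogen gel with 20 ng/mL VEGF plus compound at a final 1.3 or 2.6 µM (from 1 mM DMSO stock). Gel polymerised with 0.65 U/mL thrombin and overlaid with MCDB131, 5% FCS, 5% human serum and 200 U/mL Trasylol. Negative control: gel without growth factors. After 24 h, fixed in 1% PFA; sprouts per 50 beads counted microscopically. Triplicates per condition, n = 9 experiments.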

[10] = target: Epidermal growth factor receptor (Homo sapiens, UniProt P00533); test: Inhibition of human recombinant EGFR
Ephrin type-B receptor 4 = Ephrin type-B receptor 4 (Homo sapiens, UniProt P54760); test: Inhibition of human recombinant EPHB4; method in brief: as §1

Row | SMILES | Activity (Homo sapiens [1]) [%] | IC50 [2] [µM] | IC50 [3] [µM] | IC50 [4] [µM] | IC50 [5] [µM] | IC50 [6] [µM] | IC50 [7] [µM] | IC50 (Angiopoietin-1 receptor) [µM] | IC50 [8] [µM] | inhibition (Homo sapiens [9]) [%] | IC50 [10] [µM] | IC50 (Ephrin type-B receptor 4) [µM]
1 | CN[C@@H]1C[C@H]2O[C@@](C)([C@@H]1OC)n1c3ccccc3c3c4c(c5c6ccccc6n2c5c31)C(=O)NC4 | 63.9 |  |  |  |  |  |  |  |  |  |  | 
2 | COc1cc(C2=C(c3cn(COCc4ccccc4)c4ccccc34)CNC2=O)cc(OC)c1OC |  | 1.6 | 1.7 | 36 | > 50 | 36 | 18 | 11 | 9.1 |  |  | 
3 | COc1cc(C2=C(c3cn(COCC[Si](C)(C)C)c4ccccc34)CNC2=O)cc(OC)c1OC |  | 3.1 | 5.6 |  |  | 34 | 8.7 | 26 | 4.5 | 30 | 22 | 44
